Results on two molecules are retold here after PMC3288683 (Bioconjugate Chemistry, 2012).

Data set [1] concerns SH-SY5Y cells. Kind of data set: specificity of uptake by flow cytometry. The format is cell-based, human. Particulars: 0.1 μM, 6 h at 37°C, three replicate experiments. In general terms: Flow cytometry measures light scatter and fluorescence of single cells or particles in a stream.
The subject of data set [2] is CHO-K1 cells. Kind of data set: specificity of uptake by flow cytometry, negative control cells. Conditions: all concentrations (0.1, 0.2, 0.35, 0.5 μM), 6 h at 37°C. It is filed as cell-based, Chinese hamster.
Data set [3] concerns SH-SY5Y cells. Kind of data set: time course of agent uptake by confocal microscopy. The format is cell-based, human. Particulars: 0.1 μM, 37°C.
For data set [4], the system named is CHO-K1 cells. Kind of data set: comparative uptake study by confocal microscopy, negative control cells. The format is cell-based, Chinese hamster.
Data set [5] concerns SH-SY5Y cells. Nature of the data set: live cell co-localization with RFP-labeled Rab5 in early endosomes. It is filed as cell-based, human. Particulars: 0.1 μM, 1 h at 37°C, intensities along the x-axis, Amira 5 software.
The test system of data set [6] is SH-SY5Y cells. Nature of the data set: Vybrant MTT Cell Proliferation Assay. The format is cell-based, human. Conditions: SH-SY5Y cells, 0.1, 0.5 and 1 μM, 12 h at 37°C, absorbance at 540 nm. The gist of the method: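 SH-SY5Y cells, maintained in 1:1 DMEM:F12 with 10% FBS at 37°C under 5% CO2, seeded at 2 × 10^4 cells/well and grown overnight in phenol red-free DMEM:F12. Exposed to test compound (0.1, 0.5, 1 μM) for 12 h at 37°C, then to MTT 1 mg/mL for 4 h. Formazan dissolved in Me2SO; absorbance read at 540 nm against untreated control cells.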

The subject of data set [7] is SH-SY5Y cells. Nature of the data set: comparative uptake study by confocal microscopy. The format is cell-based, human. Conditions: 0.1 μM, 4 h at 37°C, 3 fields per slide.

For `Cc1cn(CC(=O)N(CCNC(=O)CN(CCNC(=O)CN(CCNC(=O)CN(CCNC(=O)CN(CCNC(=O)CN(CCNC(=O)CN(CCNC(=O)CN(CCNC(=O)CN(CCNC(=O)COCCOCCNC(=O)[C@H](CO)NC(=O)[C@H](Cc2ccccc2)N(C)C(=O)CNC(=O)[C@@H](C)NC(=O)[C@@H](N)Cc2ccc(O)cc2)C(=O)Cn2ccc(N)nc2=O)C(=O)Cn2cnc3c(N)ncnc32)C(=O)Cn2cc(C)c(=O)[nH]c2=O)C(=O)Cn2cnc3c(=O)[nH]c(N)nc32)C(=O)Cn2cnc3c(=O)[nH]c(N)nc32)C(=O)Cn2cc(C)c(=O)[nH]c2=O)C(=O)Cn2cnc3c(=O)[nH]c(N)nc32)C(=O)Cn2ccc(N)nc2=O)CC(=O)NCCN(CC(=O)NCCN(CC(=O)NCCN(CC(=O)NCCOCCOCC(=O)N[C@@H](CSC2CC(=O)N(CCCCCNC(=O)c3ccc(-c4c5ccc(=N)c(S(=O)(=O)O)c-5oc5c(S(=O)(=O)O)c(N)ccc45)c(C(=O)O)c3)C2=O)C(=O)O)C(=O)Cn2ccc(N)nc2=O)C(=O)Cn2cnc3c(N)ncnc32)C(=O)Cn2ccc(N)nc2=O)c(=O)[nH]c1=O` (stereo partly drawn) [WT4879, Tyr-D-Ala-Gly-N-MePhe-Ser-AEEA-CAT GGT GCT CAC-AEEA-Cys-AlexaFluor488], the “uptake of WT4879 relative to WT4786 (ratio of specific over non-specific uptake)” value in the data set on SH-SY5Y cells [1] is ~ 5 fold. In addition, the “specificity ratio (WT4879 vs WT4786 uptake)” value in the data set with CHO-K1 cells [2] is given as 1 ± 0.3. For the same molecule, the “time course of uptake intensity” value in the data set on SH-SY5Y cells [3] (0-12 h, ImageJ, three regions of interest) is on record as “increased with time up to 4 h, leveling off thereafter”. Besides, the “uptake at 0.25 and 0.5 h” value in the data set on SH-SY5Y cells [3] (data not shown) is “No significant uptake”. Further, the “uptake after 1 h” value with SH-SY5Y cells [3] (uniformly distributed in the cytoplasm) was “taken up strongly”. Besides, in the data set with CHO-K1 cells [4] (0.1 μM, 4 h at 37°C, confocal microscopy, 3 fields per slide), the “uptake in CHO-K1 cells relative to SH-SY5Y cells” value is ~ 21%. Also, the “non-specific uptake in control cell-line CHO-K1” value in the data set with CHO-K1 cells [4] (conclusion, in words) is “minimal non-specific uptake”. The “overlap of AlexaFluor 488 intensity with RFP-labeled Rab5 intensity” value with SH-SY5Y cells [5] is more than 95%. In the data set with SH-SY5Y cells [6], the “cellular toxicity (MTT cell viability)” value is “No cellular toxicity was observed”.

As to “Ala-D-Ala-Gly-N-MePhe-Ser-AEEA-CAT GGT GCT CAC-AEEA-Cys-AlexaFluor488 [WT4786]”, in the data set on SH-SY5Y cells [7], the “uptake in SH-SY5Y cells relative to the specific WT4879” value was ~ 20%.
